Values after ≈ are worked out from the molar mass of the structure shown.
Legend:
[1] = Ratio of the cytotoxicities against drug induced aerobic Walker cells and chinese hamster ovary fibroblast line AA8; type: functional
Procedure, shortened: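 IC50 in AA8 divided by IC50 in Walker 256 (WS) cells. Walker cells were seeded at 225 cells/0.15 mL with continuous aerobic drug exposure over 4 days, read by MTT. Ratios are interexperiment means.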

[2] = Tested for hypersensitivity factor which is the ratio of cytotoxicities against aerobic UV4 cells and chinese hamster ovary fibroblast line AA8
[3] = Solubility (alpha-MEM culture medium, containing 5% fetal calf serum); type: physicochemical; settings: alpha-MEM culture medium with 5% fetal calf serum; read-out: S
Procedure, shortened: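 Solubility (mM) in α-MEM with 5% fetal calf serum, measured at ambient temperature by UV spectroscopy.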

[4] = system: UV4; test: The ratio of the cytotoxicities against UV4 cell line in the air and N2 was measured using clonogenic assay; type: functional, Cricetulus griseus
Procedure, shortened: (§1)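 UV4 cells (10^6/mL, stirred 10 mL suspensions) were gassed with 5% CO2 in air or in N2 after 60 min pre-equilibration, with clonogenic survival sampled over time. Concentrations giving similar kill rates under each gas were chosen. Ratio = CT10(air)/CT10(N2). Mean ± SEM of separate experiments.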

[5] = system: UV4; test: Tested for the product of drug concentration and exposure time required to reduce UV4 cell survival to 10% under hypoxic condition by clonogenic assay
[6] = system: CHO-AA8; test: Aerobic cytotoxicity was assessed in a growth inhibition assay using log phase cultures of the chinese hamster ovary fibroblast line AA8; type: functional, cell-based
Procedure, shortened: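 AA8 Chinese hamster ovary cells seeded at 200 cells/well, grown 24 h, then exposed 18 h to five 2-fold serial dilutions in duplicate. Drug washed out, cells grown a further 78 h, density read by methylene blue staining. IC50 = concentration giving 50% growth inhibition versus controls. Values are means ± SEM.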

[7] = The ratio of the cytotoxicities against UV4 cell line in the air and N2 was measured using clonogenic assay.; type: functional; procedure, shortened: as §1

SMILES	IC50 ratio [1]	IC50 ratio [2]	solubility [3] [µM]	CT10 ratio [4]	CT10 [5] [µM·h]	IC50 ([6]; Cricetulus griseus, CHO-AA8) [µM]	CT10 ratio [7]	IC50 ([6]; cho-aa8) [µM]
CCN(CCCl)c1cc(C(=O)NCCN(C)C)c([N+](=O)[O-])cc1[N+](=O)[O-]	5	1.9	> 38000	3.5	390	570	–	–
C[N+](C)([O-])CCNC(=O)c1cc(N(CCCl)CCCl)c([N+](=O)[O-])cc1[N+](=O)[O-]	2.3	1.7	> 42000	8	4500	7290	–	–
NC(=O)c1cc(N(CCBr)CCBr)c([N+](=O)[O-])cc1[N+](=O)[O-]	3.1	7.5	42 (≈ 18.5 µg/mL)	20	8	57	–	–
CS(=O)(=O)NS(=O)(=O)c1cc(N(CCCl)CCCl)c([N+](=O)[O-])cc1[N+](=O)[O-]	1.5	1	32000 (≈ 14900 µg/mL)	5.2	980	466	–	–
NS(=O)(=O)c1cc(N(CCCl)CCCl)c([N+](=O)[O-])cc1[N+](=O)[O-]	1.7	1.5	160 (≈ 62 µg/mL)	2.1	5.7	2	–	–
CN(C)C(=O)c1cc(N(CCCl)CCCl)c([N+](=O)[O-])cc1[N+](=O)[O-]	<0.3	1.4	130 (≈ 49.3 µg/mL)	>20	250	310	–	–
O=C(NCCN1CCOCC1)c1cc(N(CCCl)CCCl)c([N+](=O)[O-])cc1[N+](=O)[O-]	3.7	3	4700 (≈ 2180 µg/mL)	45	83	920	–	–
O=C(c1cc(N2CC2)c([N+](=O)[O-])cc1[N+](=O)[O-])N1CCOCC1	800	330	–	1.7	30	694	–	–
O=C(O)CCNC(=O)c1cc(N(CCCl)CCCl)c([N+](=O)[O-])cc1[N+](=O)[O-]	1.5	1.1	11000 (≈ 4660 µg/mL)	2.3	12000	6100	–	–
NC(=O)c1cc(N(CCI)CCI)c([N+](=O)[O-])cc1[N+](=O)[O-]	5.2	2.6	35 (≈ 18.7 µg/mL)	42	4.4	34	–	–
O=C(NCC(O)CO)c1cc(N(CCCl)CCCl)c([N+](=O)[O-])cc1[N+](=O)[O-] (stereo not given)	1.6	4.4	7400 (≈ 3150 µg/mL)	8.6	465	1930	–	–
N#Cc1cc(N(CCCl)CCCl)c([N+](=O)[O-])cc1[N+](=O)[O-]	3.2	6.8	120 (≈ 40 µg/mL)	8.5	10	24	–	–
CS(=O)(=O)OCCN(CCCl)c1cc(C(N)=O)c([N+](=O)[O-])cc1[N+](=O)[O-]	6	13	840 (≈ 345 µg/mL)	–	48	945	60	–
O=C(O)c1cc(N(CCCl)CCCl)c([N+](=O)[O-])cc1[N+](=O)[O-]	4.7	1.4	18000 (≈ 6340 µg/mL)	–	19000	10600	>1.2	–
O=C(NCCO)c1cc(N(CCCl)CCCl)c([N+](=O)[O-])cc1[N+](=O)[O-]	–	–	100 (≈ 39.5 µg/mL)	–	–	> 100	–	–
NC(=O)c1cc(N(CCCl)CCCl)c([N+](=O)[O-])cc1[N+](=O)[O-]	4.1	6.8	190 (≈ 66.7 µg/mL)	58	95	–	–	470
NC(=O)c1cc(N2CC2)c([N+](=O)[O-])cc1[N+](=O)[O-] [TRETAZICAR]	37000	50	7900 (≈ 1990 µg/mL)	3.6	225	563	–	–
CCN(CCCl)c1cc(C(N)=O)c([N+](=O)[O-])cc1[N+](=O)[O-]	>1	–	160 (≈ 50.7 µg/mL)	–	> 300	> 97	–	–
CNC(=O)c1cc(N(CCCl)CCCl)c([N+](=O)[O-])cc1[N+](=O)[O-]	–	–	200 (≈ 73 µg/mL)	–	> 360	> 100	–	–
NC(=S)c1cc(N(CCCl)CCCl)c([N+](=O)[O-])cc1[N+](=O)[O-]	>1	>2	38 (≈ 14 µg/mL)	>3	19	> 25	–	–
CN(C)CCNC(=O)c1cc(N(CCCl)CCCl)c([N+](=O)[O-])cc1[N+](=O)[O-]	5.6	3.9	35000 (≈ 14800 µg/mL)	60	21	220	–	–
CS(=O)(=O)OCCN(CCOS(C)(=O)=O)c1cc(C(N)=O)c([N+](=O)[O-])cc1[N+](=O)[O-]	>3	>4	530 (≈ 249 µg/mL)	17	70	–	–	–
NC(=O)c1cc(NCCCl)c([N+](=O)[O-])cc1[N+](=O)[O-]	380	1.4	–	–	–	748	–	–
O=C(c1cc(N(CCCl)CCCl)c([N+](=O)[O-])cc1[N+](=O)[O-])N1CCOCC1	4.1	23	30 (≈ 12.6 µg/mL)	1.3	125	240	–	–

Source: ChEMBL document CHEMBL1127572, “Hypoxia-selective antitumor agents. 9. Structure-activity relationships for hypoxia-selective cytotoxicity among analogues of 5-[N,N-bis(2-chloroethyl)amino]-2,4-dinitrobenzamide” (J Med Chem, 1994)
